This is an account of results in ChEMBL document CHEMBL1135483, “N-Substituted 4-amino-3,3-dipropyl-2(3H)-furanones: new positive allosteric modulators of the GABA(A) receptor sharing electrophysiological properties with the anticonvulsant loreclezole” (2002).

In experiment [1] the target is T1, GABA-A receptor; anion channel (Rattus norvegicus) (UniProt O09028+P15431+P18506+P18508+P19969+P20236+P23574+P23576+P28471+P28473+P30191+P62813+P63079+P63138+Q91ZM7+Q9ES14). Nature of the experiment: Displacement of [3H]flunitrazepam from GABA-A receptor of rat brain membranes at 100 uM. The settings on record: Membrane. It is filed as cell membranes. Put shortly:
(§1)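 Cerebellar or forebrain rat membranes, about 1 mg/mL protein, were incubated 90 min at 4 °C with 2 nM [3H]flunitrazepam in 50 mM Tris-citrate pH 7.4 with 150 mM NaCl. Nonspecific binding was set with 10 µM diazepam. Samples were filtered on GF/B and counted by scintillation. Result is % displacement or stimulation; at least three experiments in triplicate.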
In general terms: In a radioligand displacement assay an active substance lowers the binding of a labelled ligand.

The target in experiment [2] is T1, GABA-A receptor; anion channel (Rattus norvegicus). As to the kind of experiment: (§2) Displacement of [3H]muscimol from Gamma-aminobutyric acid A (GABA-A) receptor of rat brain membranes at 100 uM. The settings on record: Membrane. The experiment is classed as cell membranes. Put shortly: (§3)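 Cerebellar or forebrain rat membranes, about 1 mg/mL protein, were incubated 90 min at 4 °C with 2 nM [3H]muscimol in 50 mM Tris-citrate pH 7.4 with 150 mM NaCl. Nonspecific binding was taken with 10 µM GABA. Filters were rinsed twice with ice-cold buffer and counted by scintillation. Result is % displacement or stimulation; at least three experiments in triplicate.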

Experiment [3] shares this target. As to the kind of experiment: Displacement of [35S]TBPS from Gamma-aminobutyric acid A (GABA-A) receptor of rat brain membranes at 100 uM. Particulars: Membrane. The experiment is classed as cell membranes. Summed up:
(§4)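 Rat cerebellum or forebrain (brain minus cerebellum) membranes, about 1 mg/mL protein, were incubated with 2 nM [35S]-TBPS in 50 mM Tris-citrate pH 7.4 plus 200 mM NaBr for 180 min at room temperature. Nonspecific binding was defined with 10 µM TBPS. Samples were filtered on GF/B and counted by scintillation. Result is % displacement; at least three experiments in triplicate.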

Experiment [4] deals with T2, GABA-A receptor; alpha-1/beta-2/gamma-2 (Rattus norvegicus) (UniProt P18508+P62813+P63138). Nature of the experiment: (§5) Percent stimulation of GABA-induced currents in Xenopus Oocytes expressing rat GABA-A receptor alpha-1-beta-2-gamma-2 subunits at 200 uM. The experiment is classed as functional, cell-based. Summed up:
(§6)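 Oocytes expressing recombinant rat α1β2γ2 GABA-A receptors (cRNA injected in 5 mM K-Hepes, pH 6.8) were recorded by two-electrode voltage clamp at -80 mV in 90 mM NaCl, 1 mM KCl, 1 mM MgCl2, 1 mM CaCl2, 10 mM Na-Hepes, pH 7.4. Compound was co-applied with GABA at 2-4% of maximal current for 20 s, then 4 min washout. Values are the mean of three assays ± SEM.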

Experiment [5] concerns the target T2, GABA-A receptor; alpha-1/beta-2/gamma-2 (Rattus norvegicus). As to the kind of experiment: Percent stimulation of GABA-induced currents in Xenopus Oocytes expressing rat GABA-A receptor alpha-1-beta-2-gamma-2 subunits at 5 uM. It is filed as functional, cell-based. Summed up:
(§7)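 Xenopus laevis oocytes were injected with cRNA for rat receptor subunits and recorded by two-electrode voltage clamp at -80 mV. Bath was 90 mM NaCl, 1 mM KCl, 1 mM MgCl2, 1 mM CaCl2, 10 mM Na-Hepes pH 7.4. GABA giving about 2-4% of maximal current was applied for 20 s alone or with compound, with 4 min washout. Result is % change in current; average of three.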

Experiment [6] shares this target. As to the kind of experiment: Percent stimulation of GABA-induced currents in Xenopus Oocytes expressing rat GABA-A receptor alpha-1-beta-2-gamma-2 subunits at 50 uM. It is filed as functional, cell-based. Put shortly:
as §7

Experiment [7] has the same target. The experiment is described as §5. It is filed as functional, cell-based. Summed up:
as §6
The source holds these as a separate data set.

The test system of experiment [8] is GABA-A receptor alpha-1/beta-2 (Rattus norvegicus). As to the kind of experiment: Percent stimulation of GABA-induced currents in Xenopus Oocytes expressing rat GABA-A receptor alpha-1-beta-2 subunits at 100 uM.
Experiment [9] addresses T2, GABA-A receptor; alpha-1/beta-2/gamma-2 (Rattus norvegicus). As to the kind of experiment: Percent stimulation of GABA-induced currents in Xenopus Oocytes expressing rat GABA-A receptor alpha-1-beta-2-gamma-2 subunits at 2 uM. The experiment is classed as functional, cell-based. Summed up: as §6
Experiment [10] in a line: Percent stimulation of GABA-induced currents in Xenopus Oocytes expressing mutant rat GABA-A receptor alpha-1-beta-2(N265S) subunits at 100 uM. It is filed as functional. Summed up:
as §7

Experiment [11] has as its target T2, GABA-A receptor; alpha-1/beta-2/gamma-2 (Rattus norvegicus). As to the kind of experiment: Percent stimulation of GABA-induced currents in Xenopus Oocytes expressing rat GABA-A receptor alpha-1-beta-2-gamma-2 subunits at 20 uM. It is filed as functional, cell-based. Put shortly: as §7
In experiment [12] the target is T1, GABA-A receptor; anion channel (Rattus norvegicus). As to the kind of experiment: Displacement of [3H]-muscimol from Gamma-aminobutyric acid A (GABA-A) receptor of Rat forebrain at 100 uM. Summed up:
as §3

For experiment [13], the species on record is Rattus norvegicus. As to the kind of experiment: Displacement of [35S]TBPS from Gamma-aminobutyric acid A (GABA-A) receptor of rat forebrain tissue at 100 uM. Summed up:
as §4

Experiment [14] is filed under the species Rattus norvegicus. Nature of the experiment: Displacement of [35S]-TBPS from Gamma-aminobutyric acid A (GABA-A) receptor of rat cerebellar tissue at 100 uM. Put shortly: as §4
The target of experiment [15] is T2, GABA-A receptor; alpha-1/beta-2/gamma-2 (Rattus norvegicus). Nature of the experiment: Percent stimulation of GABA-induced currents in Xenopus Oocytes expressing rat GABA-A receptor alpha-1-beta-2-gamma-2 subunits at 100 uM. It is filed as functional, cell-based. Put shortly: as §7
Experiment [16] concerns the target T1, GABA-A receptor; anion channel (Rattus norvegicus). Nature of the experiment: Displacement of [3H]flunitrazepam from GABA-A receptor of rat forebrain tissue at 100 uM. Put shortly:
as §1

The species named for experiment [17] is Rattus norvegicus. Described as §2. It is filed as cell membranes. The settings on record: Membrane. Put shortly:
as §3

Experiment [18] addresses T1, GABA-A receptor; anion channel (Rattus norvegicus). As to the kind of experiment: Displacement of [3H]flunitrazepam from GABA-A receptor of rat cerebellar tissues at 100 uM. It is filed as protein-complex assay. Summed up:
as §1

Experiment [19] addresses T2, GABA-A receptor; alpha-1/beta-2/gamma-2 (Rattus norvegicus). Described as §5. The experiment is classed as functional, cell-based. Summed up:
as §6
This is another data set of the same source.

`C=CC[C@H]1C(=O)OC[C@H]1NCc1ccccc1` (racemic): the Displacement turned out to be 0% in [1], 0% in [2] and 60% in experiment [3]. In [4], the Stimulation turned out to be 73%.

`CCCC1(CCC)C(=O)OC[C@H]1NS(=O)(=O)c1ccc(Cl)cc1` (racemic): the Displacement in [1] was -25%; in [2], 0%; in [3], 85%. Also, the Stimulation in experiment [5] came out at 23%.

On to `C=CC[C@@H]1C(=O)OC[C@H]1NCc1ccccc1` (racemic), for which the Stimulation in experiment [4] was -1%.

On to `CCCC1(CCC)C(=O)OC[C@H]1NS(=O)(=O)c1ccc2ccccc2c1` (racemic), for which the Stimulation in [6] amounted to 4%. In addition, the Displacement in [1] was determined as 0%; in experiment [2], 0%; in experiment [3], 75%.

`CCCC1(CCC)C(=O)OC[C@H]1NC(=O)c1ccccc1` (racemic): the Displacement was -15% in [1], 65% in [3] and 0% in [12]. Besides, the Stimulation stood at 420% in [7]; 557% in [8]; 17% in [9]; 648% in [10]; 207% in experiment [11]; 420% in experiment [4].

With `C=CCC1(CC=C)C(=O)OC[C@H]1NCc1ccccc1` (racemic), the Displacement in [1] is -14%; in experiment [2] it was 0%; in [3], 60%. Further, the Stimulation in [4] worked out at 115%.

For `CCCC1(CCC)C(=O)OC[C@H]1NS(=O)(=O)c1ccc(C(F)(F)F)cc1` (racemic), the Displacement was -20% in [1], 0% in [2], 70% in the experiment listed under Rattus norvegicus [13] and 40% in the experiment filed under Rattus norvegicus [14]. In addition, the Stimulation in experiment [4] was -44%.

As to `CCCC1(CCC)C(=O)OC[C@@H]1NC(=O)OCc1ccccc1` [listing 1 of 2 here], the Stimulation in experiment [10] is reported as 123%.

For the molecule `CCCC1(CCC)C(=O)OC[C@H]1NS(=O)(=O)c1cccs1` (racemic), the Stimulation in [4] is -16%.

Turning to `CCCC1(CCC)C(=O)OC[C@H]1NC(=O)OC(C)(C)C` (racemic), the Stimulation in experiment [4] worked out at 46%.

Regarding `CCCC1(CCC)C(=O)OC[C@H]1NS(=O)(=O)c1ccc(OC)cc1` (racemic), the Displacement was determined as 0% in experiment [1], 0% in experiment [2] and 80% in experiment [3]. Also, the Stimulation in [4] was -22%.

Regarding `CCCC1(CCC)C(=O)OC[C@H]1NC(=O)Oc1ccccc1` (racemic), the Displacement is -25% in experiment [1], 75% in [3] and 0% in experiment [12]. In experiment [4], the Stimulation was found to be 330%.

With `O=C1C[C@H](NCc2ccccc2)CO1` (racemic), the Stimulation in [4] was 0%.

Turning to `CCCC1(CCC)C(=O)OC[C@@H]1NC(=O)OCc1ccccc1` [listing 2 of 2 here], the Stimulation in experiment [8] was 324%; in [15], 279%.

`CCCC1(CCC)C(=O)OC[C@H]1NS(=O)(=O)N(C)C` (racemic): the Stimulation in [4] is -1%.

Turning to `C=CCOC(=O)N[C@@H]1COC(=O)C1(CCC)CCC` (racemic), the Stimulation in experiment [7] amounted to 765%; in [16], 15%; in [8], 2130%; in [9], 26%; in [18] it was 0%; in experiment [10], 627%. Besides, the Stimulation in experiment [11] was 229%; in [4], 765%. The Displacement is 0% in the experiment listed under Rattus norvegicus [17] and 50% in experiment [3].

As for `CCCC1(CCC)C(=O)OC[C@H]1NC(=O)OCc1ccccc1`, the Stimulation in [15] came to 104%.

`CCCC1(CCC)C(=O)OC[C@H]1NC(=O)OCC` (racemic): the Displacement came to 0% in [1], 0% in experiment [2] and 30% in [3]. The Stimulation in experiment [4] stood at 426%.

For `O=C1C[C@H](NC(=O)OCc2ccccc2)CO1` (racemic), in experiment [4], the Stimulation turned out to be 47%.

Turning to `CCCC1(CCC)C(=O)OC[C@@H]1NC(=O)OCc1ccccc1` (stereo in doubt), the Displacement in [1] turned out to be 0%; in [2], 0%; in experiment [3], 70%. Also, the Stimulation in experiment [15] was 279%.

In the case of `CCC1(C)CCSC1=O` (centres undefined), the Displacement in [1] was 0%; in experiment [2], 0%; in experiment [3] it was 25%. Besides, the Stimulation is 386% in experiment [7]; 192% in [19]; 10% in experiment [9]; 39% in [11]; 352% in experiment [4].
